Published values collected from several papers.
Protocols differ between the studies behind these lines.
Effect on: cell growth or viability

`Nc1nc(O)c2ncn(COC(CO)CO)c2n1` gave a CC50 of 63 µM (HEL; 72 h).
For `CCOP(=O)(OCC)[C@@H]1C[C@@H](n2cc(Cn3cnc4c(N)ncnc43)nn2)ON1C` (racemic), the CC50 was > 100 µM (HEL; 72 h).
`COc1ccc(S(=O)(=O)ON=C2C=C(C)C(=O)C(C)=C2)cc1` gave a CC50 of > 30 µM (HPAC).
For `CCOP(=O)(OCC)[C@@H]1C[C@H](n2cc(Cn3cc(C)c(=O)[nH]c3=O)nn2)ON1C` (racemic), the CC50 was > 100 µM (HEL; 72 h).
The CC50 of `O=c1[nH]c(=O)c2ncn(C[C@@H](CO)OCP(=O)(O)O)c2[nH]1` is reported as > 300 µM (HEL; 72 h).
`Cc1nc2ccc(Cl)cn2c1C(=O)N1CCN(CCn2cc(C3CC3)nn2)CC1` has a CC50 of > 100 µM (HeLa; resazurin).
The CC50 of `O=c1[nH]c(=O)c2ncn(CCOCP(=O)(O)O)c2[nH]1` is reported as 111 µM (HEL; 72 h).
The CC50 of `Cc1ccn2c(C(=O)N3CCN(Cc4cn(-c5ccccc5Cl)nn4)CC3)c(C)nc2c1` is reported as > 100 µM (HeLa; resazurin).
For `C[C@H](NC(=O)[C@]1(Cc2ccccc2)CCN1C(=O)OCc1ccccc1)C(=O)NC(C)(C)C`, the CC50 was > 100 µM (HEL; 72 h).
For `CCOP(=O)(OCC)[C@@H]1C[C@H](n2cc(Cn3ccc(=O)[nH]c3=O)nn2)ON1C` (racemic), the CC50 was > 100 µM (HEL; 72 h).
For `Cc1nc2ccc(Cl)cn2c1C(=O)N1CCN(Cc2cn(-c3ccc(F)cc3)nn2)CC1`, the CC50 was > 100 µM (HeLa; resazurin).
